Source: PubChem BioAssay (several laboratories)
This is a sample that favours compounds with a hit; in the whole collection about 2.6% have one here.
VIM-2 inh = VIM-2 metallo-beta-lactamase inhibitors, primary screen, biochemical, epi-absorbance readout, Pseudomonas aeruginosa enzyme; inhibition, % at 5.6 µM; purified VIM-2, nitrocefin hydrolysis, epi-absorbance fluorescence; hit rate 0.89% among 290,000;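 active means inhibition above the mean of all tested compounds plus 3 SD, cutoff set per screening run, cut at about 7.5% in these data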;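 further: red hydrolysis product quenches plate fluorescence so inhibitors raise well fluorescence; 0% = enzyme with DMSO and 100% = DMSO without enzyme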
ARFGAP1 inh = inhibitors of rat ARFGAP1 GAP activity, primary screen, biochemical, fluorescence polarization, GDP tracer; Arfgap1-stimulated ARF1 GTP hydrolysis, GDP FP detection; inhibition, % at 16.5 µM; hit rate 0.26% among 360,000; AID 651572, 2012;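 active means inhibition above a per-plate limit, mean inhibition of low control wells plus 3 SD, cut at about 25% in these data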;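 further: 0% = DMSO wells with enzyme and 100% = wells lacking Arfgap1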
Target sequence (Q62848 1-136 limits assumed): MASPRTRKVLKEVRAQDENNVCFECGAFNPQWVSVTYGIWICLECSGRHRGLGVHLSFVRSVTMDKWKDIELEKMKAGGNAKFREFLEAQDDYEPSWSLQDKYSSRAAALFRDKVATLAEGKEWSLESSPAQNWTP
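system = rat Arfgap1 catalytic domain, aa 1-136 | technique = FP, GDP Alexa 633 tracer displaced from anti-GDP antibody, 620/688 nm | compound = one concentration, 16.5 µM, DMSO 1.26% | medium = HEPES-based buffer, pH 7.5 | timing = compound-enzyme preincubation 20 min, reaction 120 min, detection 60 min, 25 °C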
Calb FLC = C. albicans growth inhibition with fluconazole, primary screen, CaCi-2 strain, Alamar Blue fluorescence. C. albicans CaCi-2 + fluconazole, 48 h. growth inhibition, % (test concentration not listed). hit rate 0.57% among 300,000. AID 1979, 2009;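 active means growth inhibition above about 58% in most replicates, limit read from the data, passing the limit was not always enough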;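 further: all wells also contain fluconazole at 8 µg/ml as a sub-toxic cotreatment; 0% = median of DMSO wells and 100% = median of geldanamycin control wells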
ASAP1 GAP inh = inhibitors of human ASAP1 ArfGAP activity, primary screen, biochemical, fluorescence polarization; Arf-GAP with SH3 domain, ANK repeat and PH domain-containing protein 1 (Homo sapiens), …; ASAP1-stimulated ARF1 GTP hydrolysis, GDP FP detection; inhibition, % at 16.5 µM; hit rate 0.19% among 360,000; AID 624377, 2012; in the data active means inhibition above about 25%;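 further: 0% = vehicle with enzyme and substrate and 100% = no enzyme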
IMP-1 inhibitor = IMP-1 metallo-beta-lactamase inhibitors, primary screen, biochemical, epi-absorbance readout, Pseudomonas aeruginosa enzyme. purified IMP-1, nitrocefin hydrolysis, epi-absorbance fluorescence. hit rate 0.45% among 290,000. inhibition, % at 5.6 µM. metallo-beta-lactamase IMP-1 (Pseudomonas aeruginosa);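 active means inhibition above the mean plus 3 SD of all compounds in the same screening run, cut at about 4.5% in these data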;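 further: 0% = IMP-1 with DMSO and 100% = DMSO wells lacking enzyme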
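System – purified recombinant IMP-1 beta-lactamase · Input – IMP-1 dispensed at 0.2 nM · Timing – 15 min preincubation plus 25 min reaction at 25 °C · Signal – Epi-absorbance fluorescence, 480 nm excitation, 530 nm emission · Measure – percent IMP-1 inhibition derived from blank-referenced optical density · Controls – Enzyme-plus-DMSO low control, enzyme-free DMSO high control · Replication – singlicate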
PHOSPHO1 inh = PubChem AID 1565. Phosphoethanolamine/phosphocholine phosphatase (Homo sapiens), Q8TCT1. recombinant PHOSPHO1, absorbance phosphatase assay. inhibition, % at 13.3 µM. hit rate 1.1% among 290,000; in the data active means inhibition above about 60%
Target sequence (Q8TCT1 whole entry, looked up): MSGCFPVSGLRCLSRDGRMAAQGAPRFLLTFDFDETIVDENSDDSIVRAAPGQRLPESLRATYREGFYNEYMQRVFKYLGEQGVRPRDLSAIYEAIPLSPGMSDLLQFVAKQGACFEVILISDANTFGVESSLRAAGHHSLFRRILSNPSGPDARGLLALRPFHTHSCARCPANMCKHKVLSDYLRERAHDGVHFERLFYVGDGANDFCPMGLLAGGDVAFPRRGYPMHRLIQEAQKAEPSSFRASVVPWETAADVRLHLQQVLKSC
* marks the source's active call; other numbers are inactive results.

What do the screens show for `Clc1ccc([C@H]2CC3CCC2N3)cn1` (some centres undefined)?
ARFGAP1 inh: 4; ASAP1 GAP inh: -9

Results for Cc1ccc(N2Cc3ccccc3-n3nncc3C2)cc1 ?
ARFGAP1 inh: 4; ASAP1 GAP inh: 20

Results for CCn1cc(C(=O)c2ccccc2)c2ccccc21 ?
VIM-2 inh: -2; ARFGAP1 inh: 2; Calb FLC: 97*; ASAP1 GAP inh: 0; IMP-1 inhibitor: -4; PHOSPHO1 inh: 11

Results for CN1C(=O)NC(=O)[C@]2(Cc3ccccc3N3CCN(c4ccccc4)CC32)C1=O (some centres undefined) ?
VIM-2 inh: -1; ARFGAP1 inh: -16; Calb FLC: 0; ASAP1 GAP inh: -2; IMP-1 inhibitor: -3; PHOSPHO1 inh: 65*

What do the screens show for `CCN(CC)c1ccc(/C=C/[N+](=O)[O-])cc1`?
VIM-2 inh: 3; ARFGAP1 inh: -1; Calb FLC: -2; ASAP1 GAP inh: -13; IMP-1 inhibitor: 6.5*; PHOSPHO1 inh: 17

Results for O=C1NC(=O)[C@]2(Cc3ccccc3N3CCN(c4ccccc4)CC32)C(=O)N1Cc1ccccc1 (some centres undefined) ?
VIM-2 inh: -3; ARFGAP1 inh: -4; Calb FLC: 14; ASAP1 GAP inh: -5; IMP-1 inhibitor: -3; PHOSPHO1 inh: 72*

How did Cc1cc(-c2ccccc2)cc(-c2ccccc2)[n+]1CCc1ccccc1 do in these assays?
ARFGAP1 inh: 2; Calb FLC: 97*; ASAP1 GAP inh: -5

What do the screens show for `Cc1cc(N2CCNC[C@@H]2C)ccc1N1CC[C@@H](O)C1`?
ARFGAP1 inh: 3; ASAP1 GAP inh: -2

How did CN(C)c1ccc([P+](=O)c2ccc(N(C)C)cc2)cc1 do in these assays?
VIM-2 inh: 0; ARFGAP1 inh: 8; Calb FLC: 62*; ASAP1 GAP inh: -4; IMP-1 inhibitor: -1; PHOSPHO1 inh: -4

What do the screens show for `CCCOc1ccccc1C1SCC(=O)Nc2c1c(=O)[nH]n2C(C)CCC` (centres undefined)?
VIM-2 inh: 8.7*; ARFGAP1 inh: 5; Calb FLC: 8; ASAP1 GAP inh: -1; IMP-1 inhibitor: -2; PHOSPHO1 inh: -4

What do the screens show for `CCOc1ccc(-c2cc(C)[n+](CCO)c(-c3ccc(OCC)cc3)c2)cc1`?
VIM-2 inh: -4; ARFGAP1 inh: 15; Calb FLC: 92*; ASAP1 GAP inh: -9; IMP-1 inhibitor: -3; PHOSPHO1 inh: -10

Results for CC(C)[C@H]1C(=O)O[C@H](C(C)C)C(=O)N(C)[C@@H](C(C)C)C(=O)O[C@H](C(C)C)C(=O)N(C)[C@@H](C(C)C)C(=O)O[C@H](C(C)C)C(=O)N1C ?
VIM-2 inh: -4; Calb FLC: 88*; IMP-1 inhibitor: -3; PHOSPHO1 inh: 40

What do the screens show for `CN1OC[C@@H]2CN3C4(C[C@@H]21)c1ccccc1C3(c1ccccc1)c1ccccc14`?
ARFGAP1 inh: 18; ASAP1 GAP inh: 10

What do the screens show for `CCOC(=O)/C(CCCN(CC)CC)=N\O`?
VIM-2 inh: 1; ARFGAP1 inh: -9; Calb FLC: -5; ASAP1 GAP inh: 6; IMP-1 inhibitor: -1; PHOSPHO1 inh: 95*

Results for Oc1ccc(/C=N/NP(=S)(c2ccccc2)c2ccccc2)c(O)c1O ?
VIM-2 inh: -1; ARFGAP1 inh: 12; Calb FLC: 104*; ASAP1 GAP inh: 17; IMP-1 inhibitor: -5; PHOSPHO1 inh: 84*

How did COc1cc(/C=C/[N+](=O)[O-])ccc1O do in these assays?
VIM-2 inh: -2; ARFGAP1 inh: 2; Calb FLC: 3; ASAP1 GAP inh: 11; IMP-1 inhibitor: -3; PHOSPHO1 inh: -14

Results for Oc1ccccc1/C=N/NP(=S)(c1ccccc1)c1ccccc1 ?
VIM-2 inh: -3; ARFGAP1 inh: -1; Calb FLC: 14; ASAP1 GAP inh: 13; IMP-1 inhibitor: -1; PHOSPHO1 inh: 28
